Activity calls are given as the source filed them. No cut-off for these calls is given here. Bridge positions count the residues as written; N and C are the ends. Square brackets hold non-standard residues; d marks the D form. Peptide text beside a SMILES is read from it. * marks the point of attachment. NMe2Val = CC(C)[C@@H](C(=O)*)N(C)C; NMeI = CC[C@H](C)[C@H](NC)C(=O)O; NMeT = CN[C@H](C(=O)O)[C@@H](C)O; NMeL = CN[C@@H](CC(C)C)C(=O)O; dHiv = CC(C)[C@@H](O)C(=O)O; NMeA = CN[C@@H](C)C(=O)O; dNMeA = CN[C@H](C)C(=O)O
Assays:
MDA-MB-231 [1] = assay: Growth inhibition of human MDA-MB-231 cells incubated for 72 hrs by MTT assay; type: functional; settings: MDA-MB-231, 72 h
In short: (§1)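 Cells seeded in 96-well plates; after 12 h, fresh medium with a concentration gradient of compound or DMSO vehicle added, then 72 h incubation. MTT added (final 0.5 mg/mL) for 4 h, medium removed, formazan dissolved in DMSO, shaken 2 min, 30 min at 37 °C, absorbance read at 490 nm. Inhibition % = [1 − OD(compound)/OD(control)] × 100; GI50 = 50% reduction versus control; three independent experiments.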

PANC-1 = assay: Growth inhibition of human PANC1 cells incubated for 72 hrs by MTT assay; type: functional; settings: PANC-1, 72 h; in short: as §1
A549 = assay: Growth inhibition of human A549 cells incubated for 72 hrs by MTT assay; type: functional; settings: A549, 72 h; in short: as §1
Mus musculus [2] = assay: Toxicity in Balb/c nude mouse xenografted with human MDA-MB-231 cells assessed as induction of body weight loss at 0.3 mg/kg, sc dosed every 2 days for total of 11 compound injections; type: organism-based; settings: in vivo, 48 h
In short: (§2)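 Balb/c nude mice given 1 ×10^7 MDA-MB-231 cells subcutaneously in right flank; at tumor size ∼100 mm3 (L × W × 1/2W), peritumoral subcutaneous injection every 2 days, vehicle equal volume 20% DMSO/80% sterile saline. Tumor size and body weight measured before each injection; after 11 injections mice sacrificed and tumors weighed. n = 7 treated, 4 vehicle; one-way ANOVA.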

MDA-MB-231 [3] = assay: Antitumor activity against human MDA-MB-231 cells xenografted in Balb/c nude mouse assessed as reduction in tumor mass at 0.3 mg/kg, sc dosed every 2 days for total of 11 compound injections; type: functional; in short: as §2
MDA-MB-231 [4] = assay: Antitumor activity against human MDA-MB-231 cells xenografted in Balb/c nude mouse assessed as reduction in tumor size at 0.3 mg/kg, sc dosed every 2 days for total of 11 compound injections measured on day 9 onwards; type: functional, organism-based; in short: as §2
Mus musculus [5] = assay: Toxicity in Balb/c nude mouse xenografted with human MDA-MB-231 cells assessed as induction of side effect at 0.3 mg/kg, sc dosed every 2 days for total of 11 compound injections; type: organism-based; settings: in vivo, 48 h; in short: as §2

SMILES	GI50 (MDA-MB-231 [1]) [nM]	GI50 (PANC-1) [nM]	GI50 (A549) [nM]	Activity (Mus musculus [2])	fold change (FC) (MDA-MB-231 [3])	Activity (MDA-MB-231 [4])	Activity (Mus musculus [5])
CC[C@H](C)[C@H]1C(=O)N[C@@H](C)C(=O)N(C)[C@@H](CC(C)C)C(=O)N[C@@H](Cc2ccc(OC)cc2)C(=O)N(C)[C@H](C)C(=O)O[C@H](C)[C@@H](N(C)C(=O)[C@H](CC(C)C)N(C)C(=O)[C@H](COC)N(C)C(=O)[C@@H](OC(=O)[C@H](C(C)C)N(C)C)C(C)C)C(=O)N(C)[C@@H](COC)C(=O)N1C	10800	–	–	–	–	–	–
CC[C@H](C)[C@H]1C(=O)N[C@@H](C)C(=O)N(C)[C@@H](CC(C)C)C(=O)N[C@@H](Cc2ccc(OC)cc2)C(=O)N(C)[C@H](C)C(=O)O[C@H](C)[C@H](N(C)C(=O)[C@H](CC(C)C)N(C)C(=O)[C@H](C)N(C)C(=O)[C@H](OC(=O)[C@H](C(C)C)N(C)C(=O)CCNC(=O)OC(C)(C)C)C(C)C)C(=O)N(C)[C@@H](C)C(=O)N1C	239	415	443	–	–	–	–
CC[C@H](C)[C@H]1C(=O)N[C@@H](C)C(=O)N(C)[C@@H](CC(C)C)C(=O)N[C@@H](Cc2ccc(OC)cc2)C(=O)N(C)[C@H](C)C(=O)O[C@H](C)[C@H](N(C)C(=O)[C@H](CC(C)C)N(C)C(=O)[C@H](COC)N(C)C(=O)[C@@H](OC(=O)[C@H](C(C)C)N(C)C)C(C)C)C(=O)N(C)[C@@H](COC)C(=O)N1C	545	–	19	–	–	–	–
CC[C@H](C)[C@H]1C(=O)N[C@@H](C)C(=O)N(C)[C@@H](CC(C)C)C(=O)N[C@@H](Cc2ccc(OC)cc2)C(=O)N(C)[C@H](C)C(=O)O[C@H](C)[C@H](N(C)C(=O)[C@H](CC(C)C)N(C)C(=O)[C@H](COC(C)(C)C)N(C)C(=O)[C@H](OC(=O)[C@H](C(C)C)N(C)C)C(C)C)C(=O)N(C)[C@@H](C)C(=O)N1C	5.3	32.9	12.4	–	–	–	–
CC[C@H](C)[C@H]1C(=O)N[C@@H](C)C(=O)N(C)[C@@H](CC(C)C)C(=O)N[C@@H](Cc2ccc(OC)cc2)C(=O)N(C)[C@H](C)C(=O)O[C@H](C)[C@H](N(C)C(=O)[C@H](CC(C)C)N(C)C(=O)[C@H](COC)N(C)C(=O)[C@H](OC(=O)[C@H](C(C)C)N(C)C)C(C)C)C(=O)N(C)[C@@H](COC)C(=O)N1C	5	3.1	5.4	–	–	–	–
CC[C@H](C)[C@H]1C(=O)N[C@@H](C)C(=O)N(C)[C@@H](CC(C)C)C(=O)N[C@@H](Cc2ccc(OC)cc2)C(=O)N(C)[C@H](C)C(=O)O[C@H](C)[C@H](N(C)C(=O)[C@H](CC(C)C)N(C)C(=O)[C@H](CCCCNC(=O)OC(C)(C)C)N(C)C(=O)[C@H](OC(=O)[C@H](C(C)C)N(C)C)C(C)C)C(=O)N(C)[C@@H](C)C(=O)N1C	61.6	124	81.7	–	–	–	–
CC[C@H](C)[C@H]1C(=O)N[C@@H](C)C(=O)N(C)[C@@H](CC(C)C)C(=O)N[C@@H](Cc2ccc(OC)cc2)C(=O)N(C)[C@@H](C)C(=O)O[C@H](C)[C@H](N(C)C(=O)[C@H](CC(C)C)N(C)C(=O)[C@H](COC)N(C)C(=O)[C@@H](OC(=O)[C@H](C(C)C)N(C)C)C(C)C)C(=O)N(C)[C@@H](COC)C(=O)N1C	> 16000	–	22800	–	–	–	–
CC[C@H](C)[C@H]1C(=O)N[C@@H](C)C(=O)N(C)[C@@H](CC(C)C)C(=O)N[C@@H](Cc2ccc(OC)cc2)C(=O)N(C)[C@H](C)C(=O)O[C@H](C)[C@H](N(C)C(=O)[C@H](CC(C)C)N(C)C(=O)[C@H](C)N(C)C(=O)[C@H](OC(=O)[C@@H](NC)C(C)C)C(C)C)C(=O)N(C)[C@@H](C)C(=O)N1C	236	204	360	–	–	–	–
CC[C@H](C)[C@H]1C(=O)N[C@@H](C)C(=O)N(C)[C@@H](CC(C)C)C(=O)N[C@@H](Cc2ccc(OC)cc2)C(=O)N(C)[C@H](C)C(=O)O[C@H](C)[C@H](N(C)C(=O)[C@H](CC(C)C)N(C)C(=O)[C@H](C)N(C)C(=O)[C@@H](C(C)C)N(C)C(=O)[C@H](C(C)C)N(C)C)C(=O)N(C)[C@@H](C)C(=O)N1C	415	723	511	–	–	–	–
CC[C@H](C)[C@H]1C(=O)N[C@@H](C)C(=O)N(C)[C@@H](CC(C)C)C(=O)N[C@@H](Cc2ccc(OC)cc2)C(=O)N(C)[C@H](C)C(=O)O[C@H](C)[C@H](N(C)C(=O)[C@H](CC(C)C)N(C)C(=O)[C@@H](COC)N(C)C(=O)[C@@H](OC(=O)[C@H](C(C)C)N(C)C)C(C)C)C(=O)N(C)[C@@H](COC)C(=O)N1C	2660	1910	2000	–	–	–	–
CC[C@H](C)[C@H]1C(=O)N[C@@H](C)C(=O)N(C)[C@@H](CC(C)C)C(=O)N[C@@H](Cc2ccc(OC)cc2)C(=O)N(C)[C@@H](C)C(=O)O[C@H](C)[C@H](N(C)C(=O)[C@H](CC(C)C)N(C)C(=O)[C@H](COC)N(C)C(=O)[C@H](OC(=O)[C@H](C(C)C)N(C)C)C(C)C)C(=O)N(C)[C@@H](COC)C(=O)N1C	7520	12400	20100	–	–	–	–
CC[C@H](C)[C@H]1C(=O)N[C@@H](C)C(=O)N(C)[C@@H](CC(C)C)C(=O)N[C@@H](Cc2ccc(OC)cc2)C(=O)N(C)[C@H](C)C(=O)O[C@H](C)[C@H](N(C)C(=O)[C@H](CC(C)C)N(C)C(=O)[C@H](CO)N(C)C(=O)[C@H](OC(=O)[C@H](C(C)C)N(C)C)C(C)C)C(=O)N(C)[C@@H](CO)C(=O)N1C	2060	2180	–	–	–	–	–
CC[C@H](C)[C@H]1C(=O)N[C@@H](C)C(=O)N(C)[C@@H](CC(C)C)C(=O)N[C@@H](Cc2ccc(OC)cc2)C(=O)N(C)[C@H](C)C(=O)O[C@H](C)[C@H](N(C)C(=O)[C@H](CC(C)C)N(C)C(=O)[C@H](C)N(C)C(=O)[C@H](OC(=O)[C@H](C(C)C)N(C)C(=O)CCN)C(C)C)C(=O)N(C)[C@@H](C)C(=O)N1C	> 16000	–	–	–	–	–	–
CCCCCCCCCC(=O)N(C)[C@@H](CC(C)C)C(=O)N(C)[C@@H]1C(=O)N(C)[C@@H](C)C(=O)N(C)[C@@H]([C@@H](C)CC)C(=O)N[C@@H](C)C(=O)N(C)[C@@H](CC(C)C)C(=O)N[C@@H](Cc2ccc(OC)cc2)C(=O)N(C)[C@H](C)C(=O)O[C@@H]1C	470	828	733	–	–	–	–
CC[C@H](C)[C@H]1C(=O)N[C@@H](C)C(=O)N(C)[C@@H](CC(C)C)C(=O)N[C@@H](Cc2ccc(OC)cc2)C(=O)N(C)[C@H](C)C(=O)O[C@H](C)[C@H](N(C)C(=O)[C@H](CC(C)C)N(C)C(=O)[C@H](COC)N(C)C(=O)[C@H](NC(=O)[C@H](C(C)C)N(C)C)C(C)C)C(=O)N(C)[C@@H](COC)C(=O)N1C	450	601	473	–	–	–	–
CC[C@H](C)[C@H]1C(=O)N[C@@H](C)C(=O)N(C)[C@@H](CC(C)C)C(=O)N[C@@H](Cc2ccc(OC)cc2)C(=O)N(C)[C@H](C)C(=O)O[C@H](C)[C@H](N(C)C(=O)[C@H](CC(C)C)N(C)C(=O)[C@H](CO)N(C)C(=O)[C@H](OC(=O)[C@H](C(C)C)N(C)C)C(C)C)C(=O)N(C)[C@@H](COC(C)(C)C)C(=O)N1C	20.8	46.3	194	–	–	–	–
CC[C@H](C)[C@H]1C(=O)N[C@@H](C)C(=O)N(C)[C@@H](CC(C)C)C(=O)N[C@@H](Cc2ccc(OC)cc2)C(=O)N(C)[C@H](C)C(=O)O[C@H](C)[C@H](N(C)C(=O)[C@H](CC(C)C)NC)C(=O)N(C)[C@@H](C)C(=O)N1C	> 16000	–	–	–	–	–	–
CC[C@H](C)[C@H]1C(=O)N[C@@H](C)C(=O)N(C)[C@@H](CC(C)C)C(=O)N[C@@H](Cc2ccc(O)cc2)C(=O)N(C)[C@H](C)C(=O)O[C@H](C)[C@H](N(C)C(=O)[C@H](CC(C)C)N(C)C(=O)[C@H](COC)N(C)C(=O)[C@H](OC(=O)[C@H](C(C)C)N(C)C)C(C)C)C(=O)N(C)[C@@H](COC)C(=O)N1C	183	277	222	–	–	–	–
CC[C@H](C)[C@H]1C(=O)N[C@@H](C)C(=O)N(C)[C@@H](CC(C)C)C(=O)N[C@@H](Cc2ccc(OC)cc2)C(=O)N(C)[C@H](C)C(=O)O[C@H](C)[C@H](N(C)C(=O)[C@H](CC(C)C)N(C)C(=O)[C@H](C)N(C)C(=O)[C@H](OC(=O)[C@H](C(C)C)N(C)C)C(C)C)C(=O)N(C)[C@@H](C)C(=O)N1C (NMe2Val-[dHiv][NMeA][NMeL][NMeT][NMeA][NMeI]A[NMeL]Y(Me)[dNMeA]; ester 4-C)	5.1	7	7.3	Non-Toxic	2	Active	Non-Toxic

— ChEMBL document CHEMBL4196221, “Improved Total Synthesis and Biological Evaluation of Coibamide A Analogues” (J Med Chem, 2018)
